The results in this text go back to publication PMC2225614 (The Journal of General Physiology, 2001).

What all share (assay type): biochemical, bovine/rat
Assay [1] concerns CHM20 (S5 domain exchanged between RETα and OLFα). As to the kind of experiment: Genistein inhibition of closed chimeric channel CHM20. As to conditions: closed channels. The gist of the method:
(§1)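 Chimeric RETα/OLFα channels were expressed in Xenopus oocytes (50 nl of 50 ng/μl RNA, 2–7 d), and the vitelline membrane was removed. Inside-out patches were bathed in symmetrical 115 mM NaCl, 5 mM EGTA, 1 mM EDTA, 5 mM HEPES, pH 7.5, held at −75 mV. Test compound was preapplied 1 min to closed channels, then saturating 2 mM cGMP; residual current normalized to Imax.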

For assay [2], the system named is CHM12 (RETα except for mid-S1 through S4). As to the kind of experiment: Genistein inhibition of closed chimeric channel CHM12. The conditions noted are these: closed channels. The method, boiled down:
as §1

The target in assay [3] is T1, CHM25 (RETα with H420 substituted with an asparagine) (Bos taurus, UniProt Q00194, H420Q).
T1 sequence (Q00194 1-690 H420Q): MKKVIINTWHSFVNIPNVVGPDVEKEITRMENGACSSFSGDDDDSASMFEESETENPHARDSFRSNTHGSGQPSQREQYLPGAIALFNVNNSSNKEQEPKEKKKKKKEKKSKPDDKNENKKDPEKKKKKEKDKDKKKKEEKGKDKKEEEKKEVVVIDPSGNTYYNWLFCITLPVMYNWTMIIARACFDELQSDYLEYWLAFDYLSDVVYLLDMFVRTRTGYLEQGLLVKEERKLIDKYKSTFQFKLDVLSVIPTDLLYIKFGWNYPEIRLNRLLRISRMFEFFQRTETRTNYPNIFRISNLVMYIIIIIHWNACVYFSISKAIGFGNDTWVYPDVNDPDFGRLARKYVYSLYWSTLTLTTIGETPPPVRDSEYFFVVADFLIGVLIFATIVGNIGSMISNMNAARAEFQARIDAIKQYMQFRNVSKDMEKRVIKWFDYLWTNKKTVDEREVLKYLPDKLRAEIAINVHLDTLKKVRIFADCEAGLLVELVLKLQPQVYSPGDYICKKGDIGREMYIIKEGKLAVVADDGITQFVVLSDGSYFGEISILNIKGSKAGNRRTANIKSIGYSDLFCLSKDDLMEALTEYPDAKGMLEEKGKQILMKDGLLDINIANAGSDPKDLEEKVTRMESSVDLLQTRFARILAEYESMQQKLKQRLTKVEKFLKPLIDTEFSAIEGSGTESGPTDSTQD
As to the kind of experiment: Genistein inhibition of closed chimeric channel CHM25. As to conditions: genistein applied on closed channels. The method, boiled down:
as §1

The test system of assay [4] is CHM22 (S5 domain exchanged between RETα and OLFα). Put plainly: Genistein inhibition of closed chimeric channel CHM22. The conditions noted are these: closed channels. The gist of the method:
as §1

Assay [5] has as its system CHM11 (RETα with OLFα pore module: S5, P region, S6, initial C-linker). Put plainly: Genistein inhibition of chimeric channel CHM11.
In assay [6] the test system is CHM 14 (OLFα except for mid-S1 through S4). Put plainly: Genistein inhibition of closed chimeric channel CHM 14. As to conditions: closed channels. The gist of the method: as §1
The test system of assay [7] is CHM18 (OLFα with a RETα cyclic nucleotide–binding domain). As to the kind of experiment: Genistein inhibition of closed chimeric channel CHM18. As to conditions: closed channels. The method, boiled down: as §1
Assay [8] deals with CHM34 (converse substitution in OLFα background). Put plainly: Genistein inhibition of closed chimeric channel CHM34. The conditions noted are these: closed channels.
The test system of assay [9] is CHM 30 (converse substitution in OLFα background). As to the kind of experiment: Genistein inhibition of closed chimeric channel CHM 30. The conditions noted are these: closed channels.
The target of assay [10] is T2, CHM23 (OLFα with RETα part of pore, S6 and part of C-linker) (Rattus norvegicus, UniProt Q00195, C329S/E325K/E350S/F357A/H396Q/I327V/I356V/K348R/K390R/L353F/Q399H/T383A/V373I/V394I).
T2 sequence (Q00195 1-664 E325K/I327V/C329S/K348R/E350S/L353F/I356V/F357A/V373I/T383A/K390R/V394I/H396Q/Q399H): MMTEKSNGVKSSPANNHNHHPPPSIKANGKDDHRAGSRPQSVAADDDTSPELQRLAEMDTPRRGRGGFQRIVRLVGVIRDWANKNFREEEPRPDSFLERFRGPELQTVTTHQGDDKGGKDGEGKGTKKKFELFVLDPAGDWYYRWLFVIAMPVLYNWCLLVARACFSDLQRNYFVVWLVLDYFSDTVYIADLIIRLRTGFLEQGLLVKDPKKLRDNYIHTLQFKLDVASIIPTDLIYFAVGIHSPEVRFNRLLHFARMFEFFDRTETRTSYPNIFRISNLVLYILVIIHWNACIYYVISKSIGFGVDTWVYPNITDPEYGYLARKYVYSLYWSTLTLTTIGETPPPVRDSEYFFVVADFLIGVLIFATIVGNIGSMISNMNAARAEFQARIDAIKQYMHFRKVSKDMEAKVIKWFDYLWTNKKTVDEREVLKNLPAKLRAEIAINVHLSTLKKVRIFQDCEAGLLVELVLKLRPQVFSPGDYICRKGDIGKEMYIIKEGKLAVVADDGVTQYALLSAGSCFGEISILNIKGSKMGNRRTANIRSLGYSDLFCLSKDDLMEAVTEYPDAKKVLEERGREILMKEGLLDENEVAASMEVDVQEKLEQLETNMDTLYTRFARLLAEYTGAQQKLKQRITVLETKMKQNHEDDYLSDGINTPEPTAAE
Put plainly: Genistein inhibition of closed chimeric channel CHM23. The gist of the method: as §1

With `O=c1c(-c2ccc(O)cc2)coc2cc(O)cc(O)c12` [genistein], the “effect of domain exchange on genistein inhibition” value in assay [1] and in assay [4] was “did not alter genistein inhibition” each time. The genistein inhibition entry in assay [2] was “fully inhibited”; in assay [3], “complete inhibition”; in assay [6], “not inhibited”; in [7], “no inhibition”; in assay [8], “neither substitution introduced genistein inhibition”; in assay [9], “neither substitution introduced genistein inhibition”. Further, the maximal inhibition in assay [5] (closed state, 500 μM genistein) is reported as around 15%. Besides, the genistein sensitivity result in [5] (open state, up to 500 μM genistein) is “completely insensitive”. Also, the “inhibition of closed channels” value in assay [10] amounted to 99%.
